Results from different studies.
rep papain-like protease: Replicase polyprotein 1ab, papain-like protease (rep, Porcine epidemic diarrhea virus, UniProt P0C6Y4)
SLC6A4: Sodium-dependent serotonin transporter (SLC6A4, Homo sapiens, UniProt P31645)
rep main protease: Replicase polyprotein 1ab, main protease (rep, Porcine epidemic diarrhea virus, UniProt P0C6Y4)

SMILES	target	test	test system	conditions	endpoint	value
O=C(NCc1cc(O)c(O)c(Br)c1)c1ccc2ccccc2c1	rep papain-like protease	enzyme activity, inhibitor, FRET		10 µM	inhibition	19.4%
CCOC(=O)[C@@]12C[C@@H]1[C@@H](n1cnc3c(Nc4ccccc4)nc(I)nc31)[C@H](O)[C@@H]2O	SLC6A4	ligand displacement, radioligand		10 µM	inhibition	-12%
COc1cc(-c2cc(C(C)=O)n3ccccc23)c(OC)cc1Cn1ccnc1	Bromodomain adjacent to zinc finger domain protein 2B, bromodomain (BAZ2B, Homo sapiens, UniProt Q9UIF8)	thermal stability, DSF			ΔTm	2.1 °C
CCOC(=O)[C@@]12C[C@@H]1[C@@H](n1cnc3c(NCCCCCc4ccccc4)nc(I)nc31)[C@H](O)[C@@H]2O	SLC6A4	ligand displacement, radioligand		10 µM	inhibition	48%
C1=C/COCc2cc(ccc2OCCN2CCCC2)Nc2nccc(n2)-c2cccc(c2)COC/1	Rhodopsin kinase GRK7 (GRK7, Homo sapiens, UniProt Q8WTQ7)	binding		0.1 µM	remaining binding	86%
O=C(NCc1cc(O)c(O)c(Br)c1)c1ccc2ccccc2n1	rep main protease	enzyme activity, inhibitor, FRET		10 µM	inhibition	62.4%
CCOC(=O)[C@@]12C[C@@H]1[C@@H](n1cnc3c(Nc4ccccc4)nc(C#Cc4ccc(Cl)s4)nc31)[C@H](O)[C@@H]2O	SLC6A4	ligand displacement, radioligand		10 µM	inhibition	20%
CCN1/C(=C/C(C)=O)Sc2ccc(F)cc21	SLC6A4	ligand displacement, radioligand		10 µM	inhibition	2.03%
O=C(NCc1cc(O)c(O)c(Br)c1)c1ccc(Cl)nc1	rep main protease	enzyme activity, inhibitor, FRET		10 µM	inhibition	6.11%
CCCCC[C@H](O)/C=C/[C@H]1[C@H](O)CC(=O)[C@@H]1C/C=C\CCCC(=O)O	Prostaglandin E2 receptor EP1 subtype (PTGER1, Homo sapiens, UniProt P34995)	inositol phosphate, agonist, TR-FRET	AD293	1 h	Emax	99.9%
COc1cc(CNC(=O)CC(c2ccc(Cl)cc2)C(C)C)cc(Br)c1OC (stereo not drawn)	rep main protease	enzyme activity, inhibitor, FRET		10 µM	inhibition	33%
CCCCC(=O)Nc1ccc(-c2ccc3ncn(CCC)c(=O)c3c2)cn1	BDNF/NT-3 growth factors receptor (NTRK2, Homo sapiens, UniProt Q16620)	binding, competition with immobilised ligand		0.5 µM	remaining binding	100%
CCOC(=O)[C@@]12C[C@@H]1[C@@H](n1cnc3c(NCCCCCc4ccccc4)nc(C#Cc4ccccc4)nc31)[C@H](O)[C@@H]2O	SLC6A4	ligand displacement, radioligand		10 µM, cell membranes	inhibition	27%
Cc1cc(O)c(-c2ccc([C@@H](C)CN(C)C)cc2)c2c1[nH]c(=O)c1sccc12	Mitogen-activated protein kinase kinase kinase 20 (MAP3K20, Homo sapiens, UniProt Q9NYL2)	enzyme activity, inhibitor		0.1 µM	inhibition	-2.95%
O=C(NCc1cc(O)c(O)c(Br)c1)c1cccc(C(F)(F)F)c1	rep papain-like protease	enzyme activity, inhibitor, FRET		10 µM	inhibition	102%
CCOC(=O)[C@@]12C[C@@H]1[C@@H](n1cnc3c(NCc4cccc(Cl)c4)nc(C#Cc4ccc(Cl)s4)nc31)[C@H](O)[C@@H]2O	SLC6A4	ligand displacement, radioligand		10 µM	inhibition	13%
COc1ccc(C(=O)NCc2cc(Br)c(OC)c(OC)c2)cc1	rep main protease	enzyme activity, inhibitor, FRET		10 µM	inhibition	83.7%
N#CC[C@@]12C[C@@H]1[C@@H](n1cnc3c(NC4CC4)nc(C#Cc4ccc(Cl)s4)nc31)[C@H](O)[C@@H]2O	SLC6A4	ligand displacement, radioligand		10 µM	inhibition	15%
